Assay results taken from ChEMBL document CHEMBL5724801, “EUbOPEN Chemogenomics Library - Multiplex” (2024).
Where “and” joins values, the source holds several entries; their conditions need not be identical. Equal values may be shown once.

Test system: Fibroblast
Assay: Multiplex assay against human fibroblast
Format: toxicity, cell-based
Method in brief: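 Compound was added to live cells that had been stained at seeding with Hoechst33342, BioTracker Green Microtubule Cytoskeleton Dye, MitoTracker Red and Annexin V Alexa Fluor 680, and imaging followed on a CQ1 microscope at 37°C and 5% CO2. CellPathfinder machine-learning gating divided cells into Hoechst high-intensity objects or normal cells, normal cells into healthy, pyknosed or fragmented nuclei, and pyknosed cells into mitotic or apoptotic. Tubulin, mitochondrial-mass and membrane-permeability phenotypes are per cents of healthy-nucleus cells.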

[1] = 12 h, 1 µM, compound concentration 1 uM
[2] = 12 h, 10 µM, compound concentration 10 uM
[3] = 24 h, 1 µM, compound concentration 1 uM
[4] = 24 h, 10 µM, compound concentration 10 uM
[5] = 48 h, 1 µM, compound concentration 1 uM
[6] = 48 h, 10 µM, compound concentration 10 uM

O=S(=O)(c1ccccc1)c1cnc2c(N3CCNCC3)cccc2c1 [INTEPIRDINE]
Population Apoptotic (%) [1]: 50% and 34%
Population Fragmented Nuclei (%) [1]: 23% and 28%
Population Healthy Nuclei (%) [1]: 67% and 47%
Population Hoechst High Intensity Objects (%) [1]: 3% and 4%
Population Membrane Permeable-Phenotype (%) [1]: 0% and 7%
Population Mitochondria Different-Phenotype (%) [1]: 2% and 7%
Population Mitotic Cells (%) [1]: 50% and 65%
Population Normal (%) [1]: 96% and 95%
Population Pyknosed Nuclei (%) [1]: 9% and 24%
Population Tubulin-Different-Phenotype (%) [1]: 26% and 61%
Total Cell Count [1]: 212 and 148
Population Apoptotic (%) [2]: 75% and 61%
Population Fragmented Nuclei (%) [2]: 22% and 43%
Population Healthy Nuclei (%) [2]: 62% and 40%
Population Hoechst High Intensity Objects (%) [2]: 1% and 6%
Population Membrane Permeable-Phenotype (%) [2]: 1% and 5%
Population Mitochondria Different-Phenotype (%) [2]: 8% and 13%
Population Mitotic Cells (%) [2]: 25% and 38%
Population Normal (%) [2]: 98% and 93%
Population Pyknosed Nuclei (%) [2]: 14% and 16%
Population Tubulin-Different-Phenotype (%) [2]: 44% and 68%
Total Cell Count [2]: 138 and 136
Population Apoptotic (%) [3]: 54% and 41%
Population Fragmented Nuclei (%) [3]: 16% and 32%
Population Healthy Nuclei (%) [3]: 72% and 44%
Population Hoechst High Intensity Objects (%) [3]: 5% and 0%
Population Membrane Permeable-Phenotype (%) [3]: 2% and 1%
Population Mitochondria Different-Phenotype (%) [3]: 4%
Population Mitotic Cells (%) [3]: 45% and 58%
Population Normal (%) [3]: 94% and 99%
Population Pyknosed Nuclei (%) [3]: 10% and 24%
Population Tubulin-Different-Phenotype (%) [3]: 28% and 59%
Total Cell Count [3]: 212 and 151
Population Apoptotic (%) [4]: 40% and 91%
Population Fragmented Nuclei (%) [4]: 28% and 39%
Population Healthy Nuclei (%) [4]: 65% and 50%
Population Hoechst High Intensity Objects (%) [4]: 1% and 4%
Population Membrane Permeable-Phenotype (%) [4]: 0% and 3%
Population Mitochondria Different-Phenotype (%) [4]: 7% and 15%
Population Normal (%) [4]: 98% and 95%
Population Pyknosed Nuclei (%) [4]: 6% and 10%
Population Tubulin-Different-Phenotype (%) [4]: 50% and 67%
Total Cell Count [4]: 152 and 123
Population Apoptotic (%) [5]: 66% and 52%
Population Fragmented Nuclei (%) [5]: 22% and 39%
Population Healthy Nuclei (%) [5]: 69% and 45%
Population Hoechst High Intensity Objects (%) [5]: 5% and 3%
Population Membrane Permeable-Phenotype (%) [5]: 0% and 1%
Population Mitochondria Different-Phenotype (%) [5]: 2%
Population Mitotic Cells (%) [5]: 33% and 48%
Population Normal (%) [5]: 94% and 96%
Population Pyknosed Nuclei (%) [5]: 7% and 15%
Population Tubulin-Different-Phenotype (%) [5]: 34% and 54%
Total Cell Count [5]: 213 and 170
Population Apoptotic (%) [6]: 63% and 40%
Population Fragmented Nuclei (%) [6]: 23% and 48%
Population Healthy Nuclei (%) [6]: 67% and 38%
Population Hoechst High Intensity Objects (%) [6]: 3% and 6%
Population Membrane Permeable-Phenotype (%) [6]: 1% and 6%
Population Mitochondria Different-Phenotype (%) [6]: 15% and 6%
Population Mitotic Cells (%) [6]: 36% and 60%
Population Normal (%) [6]: 96% and 93%
Population Pyknosed Nuclei (%) [6]: 8% and 12%
Population Tubulin-Different-Phenotype (%) [6]: 47% and 57%
Total Cell Count [6]: 139 and 125

C=C(C)[C@H]1CN[C@H](C(=O)O)[C@H]1CC(=O)O [KAINIC ACID]
Population Fragmented Nuclei (%) [1]: 7.74% and 5.42%
Population Healthy Nuclei (%) [1]: 70.97% and 80.83%
Population Hoechst High Intensity Objects (%) [1]: 0%
Population Membrane Permeable-Phenotype (%) [1]: 7.27% and 2.58%
Population Mitochondria Different-Phenotype (%) [1]: 7.27% and 10.31%
Population Mitotic Cells (%) [1]: 93.94% and 72.73%
Population Normal (%) [1]: 100%
Population Pyknosed Nuclei (%) [1]: 21.29% and 13.75%
Population Tubulin-Different-Phenotype (%) [1]: 10% and 19.07%
Total Cell Count [1]: 155 and 240
Population Apoptotic (%) [2]: 8.57% and 22.92%
Population Fragmented Nuclei (%) [2]: 7.35% and 3.47%
Population Healthy Nuclei (%) [2]: 75.49% and 77.99%
Population Hoechst High Intensity Objects (%) [2]: 0%
Population Membrane Permeable-Phenotype (%) [2]: 5.19% and 2.97%
Population Mitochondria Different-Phenotype (%) [2]: 6.49% and 10.89%
Population Mitotic Cells (%) [2]: 91.43% and 77.08%
Population Normal (%) [2]: 100%
Population Pyknosed Nuclei (%) [2]: 17.16% and 18.53%
Population Tubulin-Different-Phenotype (%) [2]: 11.04% and 20.3%
Total Cell Count [2]: 204 and 259
Population Apoptotic (%) [3]: 13.51% and 31.58%
Population Fragmented Nuclei (%) [3]: 7.78% and 7.44%
Population Healthy Nuclei (%) [3]: 71.67% and 84.71%
Population Hoechst High Intensity Objects (%) [3]: 0%
Population Membrane Permeable-Phenotype (%) [3]: 3.88% and 1.46%
Population Mitochondria Different-Phenotype (%) [3]: 0.78% and 5.37%
Population Mitotic Cells (%) [3]: 86.49% and 68.42%
Population Normal (%) [3]: 100%
Population Pyknosed Nuclei (%) [3]: 20.56% and 7.85%
Total Cell Count [3]: 180 and 242
Population Apoptotic (%) [4]: 5.41% and 14.29%
Population Fragmented Nuclei (%) [4]: 8.53% and 4.49%
Population Healthy Nuclei (%) [4]: 73.93% and 85.02%
Population Hoechst High Intensity Objects (%) [4]: 0%
Population Membrane Permeable-Phenotype (%) [4]: 8.33% and 2.64%
Population Mitochondria Different-Phenotype (%) [4]: 4.49% and 3.52%
Population Mitotic Cells (%) [4]: 94.59% and 85.71%
Population Normal (%) [4]: 100%
Population Pyknosed Nuclei (%) [4]: 17.54% and 10.49%
Population Tubulin-Different-Phenotype (%) [4]: 17.31% and 18.5%
Total Cell Count [4]: 211 and 267
Population Apoptotic (%) [5]: 0% and 25%
Population Fragmented Nuclei (%) [5]: 7.94% and 4.31%
Population Healthy Nuclei (%) [5]: 88.89% and 87.84%
Population Hoechst High Intensity Objects (%) [5]: 0%
Population Membrane Permeable-Phenotype (%) [5]: 0.6% and 1.34%
Population Mitochondria Different-Phenotype (%) [5]: 15.48% and 5.36%
Population Mitotic Cells (%) [5]: 100% and 75%
Population Normal (%) [5]: 100%
Population Pyknosed Nuclei (%) [5]: 3.17% and 7.84%
Total Cell Count [5]: 189 and 255
Population Apoptotic (%) [6]: 36.36% and 23.53%
Population Fragmented Nuclei (%) [6]: 9.7% and 6.92%
Population Healthy Nuclei (%) [6]: 85.65% and 86.54%
Population Hoechst High Intensity Objects (%) [6]: 0%
Population Membrane Permeable-Phenotype (%) [6]: 2.96% and 2.22%
Population Mitotic Cells (%) [6]: 63.64% and 76.47%
Population Normal (%) [6]: 100%
Population Pyknosed Nuclei (%) [6]: 4.64% and 6.54%
Total Cell Count [6]: 237 and 260
